Results from ChEMBL document CHEMBL3632461 (J Med Chem, 2015).

Columns and labels:
[1] = Oral bioavailability in Beagle dog at 3 or 5 mg/kg; assay type: ADME, organism-based, Canis lupus familiaris; settings: in vivo
Method in brief: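 Male CD-1 mice, Wistar-Han rats, beagle dogs and cynomolgus monkeys, fasted overnight and fed after dosing. Given po at 3 or 5 mg/kg in 0.5% methylcellulose, with an iv reference dose of 1 mg/kg. Bioavailability derived from plasma concentration−time data; mean ± SD (n = 3) or individual values (n = 2).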

Hepatocyte = test: Intrinsic apparent clearance in human hepatocytes assessed per 10^6 cells; assay type: ADME, cell-based
Method in brief: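 Stability incubations in NADPH-supplemented human liver microsomes or cryopreserved human hepatocytes. Total apparent intrinsic clearance scaled from the in vitro half-life; microsomes reported per mg protein, hepatocytes per 10⁶ cells.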

[2] = target: T1, Myeloperoxidase (Homo sapiens) (UniProt P05164); test: Inhibition of peroxidase activity of MPO isolated from human polynuclear leukocytes using Amplex Red as substrate assessed as formation of resorufin by measuring ratio of Kinact to Ki measured every 20 secs by spectrophotometric analysis
T1 sequence (whole entry): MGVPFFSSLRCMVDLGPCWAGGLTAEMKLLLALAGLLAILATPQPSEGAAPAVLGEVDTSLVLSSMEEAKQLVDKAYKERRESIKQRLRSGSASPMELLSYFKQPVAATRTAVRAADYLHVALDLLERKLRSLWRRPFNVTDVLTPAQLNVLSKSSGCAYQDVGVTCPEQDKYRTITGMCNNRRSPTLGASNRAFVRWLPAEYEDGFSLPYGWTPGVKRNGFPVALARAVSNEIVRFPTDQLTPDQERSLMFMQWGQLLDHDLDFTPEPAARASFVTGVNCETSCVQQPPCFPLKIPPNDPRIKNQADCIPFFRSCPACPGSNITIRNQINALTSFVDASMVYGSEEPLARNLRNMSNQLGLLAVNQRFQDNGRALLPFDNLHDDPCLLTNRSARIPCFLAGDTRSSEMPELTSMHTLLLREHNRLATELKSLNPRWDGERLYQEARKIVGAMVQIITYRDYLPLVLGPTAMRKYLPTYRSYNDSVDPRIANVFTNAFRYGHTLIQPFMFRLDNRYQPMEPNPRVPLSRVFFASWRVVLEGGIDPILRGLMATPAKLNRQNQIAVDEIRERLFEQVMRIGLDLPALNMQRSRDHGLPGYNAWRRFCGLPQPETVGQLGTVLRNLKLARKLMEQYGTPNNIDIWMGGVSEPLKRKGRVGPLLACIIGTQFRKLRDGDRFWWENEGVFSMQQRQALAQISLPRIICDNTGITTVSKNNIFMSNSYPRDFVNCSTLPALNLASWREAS
Method in brief: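 Enzyme purified from human polynuclear leukocytes. Buffer: 50 mM sodium phosphate pH 7.4, 150 mM NaCl, 1 mM DTPA, 2 μM H2O2, 30 μM Amplex Red, inhibitor or DMSO. Resorufin fluorescence (ex 530/em 580) read every 20 s at room temperature. Progress curves fitted for kobs at each concentration. kinact/KI derived from the kobs versus [I] fit or slope. Geometric mean of at least two experiments.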

Myeloperoxidase [3] = target: T2, Myeloperoxidase (Homo sapiens, UniProt P05164); test: Irreversible inhibition of MPO in LPS-stimulated human whole blood after 4 hrs by Amplex Red/H2O2-based fluorescence plate reader analysis
T2 sequence (P05164 whole entry): T1 sequence (whole entry)
Method in brief: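 Heparinized whole blood from healthy human volunteers, stimulated with bacterial LPS and incubated with compound for 4 h. MPO captured on anti-MPO antibody plates and washed; residual activity measured with Amplex Red and H₂O₂. IC₅₀ reported as geometric mean [90% CI].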

[4] = Elimination half life in Wistar rat at 1 mg/kg, iv and 3 or 5 mg/kg, po; assay type: ADME, organism-based; settings: in vivo, read-out: beta t1/2 (converted)
Method in brief: (§1)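 Male CD-1 mice (25−35 g), cannulated Wistar-Han rats (250 g), beagle dogs (12 kg) and cynomolgus monkeys (7 kg), fasted overnight and fed 1.0 or 2.0 h after dosing. iv 1 mg/kg in saline or 12% sulfobutyl ether β-cyclodextrin; po 3 or 5 mg/kg in 0.5% methylcellulose. Parameters calculated from plasma concentration−time data; mean ± SD for n = 3, individual values for n = 2.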

[5] = Apparent permeability across RRCK cells; assay type: ADME, cell-based, Canis lupus familiaris, MDCKII-LE; settings: dog, MDCK
Method in brief: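 Passive permeability measured in Ralph−Russ canine kidney (RRCK) cells, a low-transporter line isolated from Madin−Darby canine kidney cells; reported as P_app (10⁻⁶ cm/s).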

[6] = target: T1, Myeloperoxidase (Homo sapiens); test: (§2) Inhibition of peroxidase activity of MPO isolated from human polynuclear leukocytes using Amplex Red as substrate assessed as formation of resorufin measured every 20 secs by spectrophotometric analysis
Myeloperoxidase [7] = target: T2, Myeloperoxidase; test: as §2
[8] = Volume of distribution at steady state in Wistar rat at 1 mg/kg, iv and 3 or 5 mg/kg, po; assay type: ADME, organism-based; settings: in vivo, read-out: Vdss
Method in brief: (§3)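 Male mice, rats, dogs and cynomolgus monkeys, fasted overnight, fed after dosing. Intravenous dose 1 mg/kg in saline or 12% sulfobutyl ether β-cyclodextrin; oral arm 3 or 5 mg/kg in 0.5% methylcellulose. Steady-state volume derived from plasma concentration−time data; mean ± SD for n = 3, individual values for n = 2.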

Cytochrome P450 2D6 = Cytochrome P450 2D6 (Homo sapiens, UniProt P10635); test: Time-dependent inhibition of CYP2D6 in human liver microsomes; assay type: ADME
Method in brief: (§4)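 Time- and concentration-dependent CYP inhibition assessed by an IC₅₀ shift assay in human liver microsomes.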

[9] = Plasma clearance in CD-1 mouse at 1 mg/kg, iv and 3 or 5 mg/kg, po; assay type: ADME, organism-based; method in brief: as §1
[10] = Drug excretion in Wistar rat urine at 1 mg/kg, iv; assay type: ADME, organism-based; settings: read-out: Drug excretion
Method in brief: (§5)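 Male animals (beagle dogs 12 kg, Wistar-Han rats 250 g, cynomolgus monkeys 7 kg), fasted overnight and fed 1.0 or 2.0 h after dosing, water ad libitum. Dosed iv at 1 mg/kg in saline or 12% sulfobutyl ether β-cyclodextrin. Fraction of the iv dose excreted unchanged in urine.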

Liver microsome = test: Metabolic stability in NADPH-supplemented human liver microsomes assessed as GSH adduct formation; assay type: ADME
Method in brief: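 Incubation in NADPH-supplemented human liver microsomes or cryopreserved human hepatocytes, examined for glutathione adduct formation.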

[11] = Fraction unbound in rat plasma at 2 uM by equilibrium dialysis method; assay type: ADME, cell-free
Method in brief: (§6)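 Compound at 2 μM in mouse, rat, dog, monkey or human plasma; unbound fraction measured by equilibrium dialysis and reported as a mean.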

[12] = Fraction unbound in human plasma at 2 uM by equilibrium dialysis method; assay type: ADME, cell-free; method in brief: as §6
[13] = Elimination half life in cynomolgus monkey at 1 mg/kg, iv and 3 or 5 mg/kg, po; assay type: ADME, organism-based, Macaca fascicularis; settings: in vivo; method in brief: as §1
[14] = Volume of distribution at steady state in CD-1 mouse at 1 mg/kg, iv and 3 or 5 mg/kg, po; assay type: ADME, organism-based; settings: in vivo, read-out: Vdss; method in brief: as §3
[15] = Fraction unbound in monkey plasma at 2 uM by equilibrium dialysis method; assay type: ADME, cell-free, Macaca mulatta; settings: rhesus monkey; method in brief: as §6
Cytochrome P450 2C19 = Cytochrome P450 2C19 (Homo sapiens, UniProt P33261); test: Time-dependent inhibition of CYP2C19 in human liver microsomes; assay type: ADME; method in brief: as §4
[16] = Drug excretion in Beagle dog urine at 1 mg/kg, iv; assay type: ADME, organism-based, Canis lupus familiaris; settings: read-out: Drug excretion; method in brief: as §5
[17] = Retention time of the compound in sodium phosphate buffer at 10 uM after 60 mins by LC-MS/MS analysis in presence of H2O2; assay type: physicochemical; settings: 1 h

Chain of Cytochrome P450 2C19 (P33261 whole entry): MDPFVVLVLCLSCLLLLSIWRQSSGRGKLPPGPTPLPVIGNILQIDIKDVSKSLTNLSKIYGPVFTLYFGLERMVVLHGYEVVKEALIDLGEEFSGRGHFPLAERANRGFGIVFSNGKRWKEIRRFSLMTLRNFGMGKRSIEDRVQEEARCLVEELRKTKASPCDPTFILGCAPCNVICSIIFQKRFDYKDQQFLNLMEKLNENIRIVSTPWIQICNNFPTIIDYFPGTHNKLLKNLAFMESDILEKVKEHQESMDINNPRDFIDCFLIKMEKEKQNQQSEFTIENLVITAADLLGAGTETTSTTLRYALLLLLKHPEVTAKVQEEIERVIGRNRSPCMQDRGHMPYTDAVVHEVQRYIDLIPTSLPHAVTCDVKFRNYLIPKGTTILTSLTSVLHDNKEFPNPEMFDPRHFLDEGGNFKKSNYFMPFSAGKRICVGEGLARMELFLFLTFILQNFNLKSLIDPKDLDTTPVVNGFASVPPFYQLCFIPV
Chain of Cytochrome P450 2D6 (P10635 whole entry): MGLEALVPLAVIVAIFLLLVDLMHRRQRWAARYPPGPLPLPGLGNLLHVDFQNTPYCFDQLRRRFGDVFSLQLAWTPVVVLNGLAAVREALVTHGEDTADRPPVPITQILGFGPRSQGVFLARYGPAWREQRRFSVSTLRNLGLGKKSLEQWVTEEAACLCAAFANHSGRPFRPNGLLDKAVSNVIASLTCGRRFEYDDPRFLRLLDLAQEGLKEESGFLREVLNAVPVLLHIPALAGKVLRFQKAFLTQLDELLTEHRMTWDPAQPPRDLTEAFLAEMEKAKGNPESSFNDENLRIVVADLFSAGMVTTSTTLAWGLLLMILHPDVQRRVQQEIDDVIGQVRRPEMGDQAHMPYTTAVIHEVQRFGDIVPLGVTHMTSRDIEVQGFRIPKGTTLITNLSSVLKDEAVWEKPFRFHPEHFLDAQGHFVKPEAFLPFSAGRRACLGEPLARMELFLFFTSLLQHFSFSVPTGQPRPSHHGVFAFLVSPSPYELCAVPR

Structure (SMILES) | bioavailability [1] | CLH(app) (Hepatocyte) | log(ratio) [2] | IC50 (Myeloperoxidase [3]) | half-life [4] | Papp [5] | pKinact [6] | Ki (Myeloperoxidase [7]) | Vd [8] | also measured
COc1ccc(-c2cc(=O)[nH]c(=S)n2CCN)c(OC)c1 | 84% | 2.9 µL/min | 4.13 | 500 nM | 66 min | 3.5 ×10⁻⁶ cm/s | 2.61 | 174 nM | 3.71 L/kg | –
COc1ccc(Cl)cc1-c1cc(=O)[nH]c(=S)n1CC(N)=O [PF-06282999] | 75% | < 6 µL/min | – | – | 45 min | 1.6 ×10⁻⁶ cm/s | 2.43 | – | 2.13 L/kg | IC50 (Cytochrome P450 2D6): > 100 µM; clearance [9]: 10.1 mL/min/kg; dose excreted [10]: 26%; Stability (Liver microsome): Stable; fraction unbound at 2 µM [11]: 0.447; fraction unbound at 2 µM [12]: 0.376; half-life [13]: 197 min; Vd [14]: 0.9 L/kg; fraction unbound at 2 µM [15]: 0.536; IC50 (Cytochrome P450 2C19): > 100 µM; dose excreted [16]: 26%
COc1ccc(OC)c(-c2cc(=O)[nH]c(=S)n2CC(N)=O)c1 | 100% | < 6 µL/min | 4.09 | 1500 nM | 22.8 min | 1.1 ×10⁻⁶ cm/s | 2.38 | 347 nM | 0.83 L/kg | –
COc1ccc(-c2cc(=O)[nH]c(=S)n2CC(N)=O)c(OC)c1 | 31% | < 6 µL/min | 4.03 | 2600 nM | 45.6 min | 0.8 ×10⁻⁶ cm/s | 2.41 | 372 nM | 1.23 L/kg | –
COc1ccc(-c2cc(=O)[nH]c(=S)n2CCO)c(OC)c1 | 16% | < 6 µL/min | 4.47 | 2000 nM | 15 min | 13 ×10⁻⁶ cm/s | 2.34 | 151 nM | 0.82 L/kg | Retention_time [17]: 17.49 min
